This is a sample that favours compounds with a hit; in the whole collection about 1.9% have one here.
UHRF1 binding: UHRF1 methyl-DNA binding inhibition. UHRF1 binding to methylated oligo, TR-FRET. Q96T88. inhibition, % at 4.4 µM. 370,000 compounds, 0.75% hits; in the data active means inhibition above about 21%;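 further: UHRF1 SRA domain binding a hemimethylated CpG hairpin DNA probe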
Rin1-Abl PPI inh: blocks binding of human Rin1 to Abl | inhibition, % at 7.35 µM | AID 588664 | P00519+Q13671 | 360,000 compounds, 0.4% hits | TR-FRET Rin1/Abl binding, biochemical; in the data active means inhibition above about 5%, passing the limit was not always enough
TDP2 inh: TDP2 (human) inhibition, absorbance primary screen; O95551; recombinant TDP2, T5PNP hydrolysis, p-nitrophenol absorbance 415 nm; inhibition, % at 12.8 µM; 370,000 compounds, 0.34% hits;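 active means inhibition above the mean of all tested compounds plus 3 SD, set per campaign, cut at about 25% in these data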
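test system = human TDP2 enzyme | input = TDP2 enzyme at 120 nM final | medium = 50 mM Tris-HCl pH 7.5 with Mg2+, KCl, DTT, BSA | also added = T5PNP substrate, 5 mM | times = 2 h at 37 °C | technique = epi absorbance | benchmarks = high control without enzyme, low control DMSO plus TDP2 | replication = each compound tested once, singlicate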
LEDGF integ inh: blocks HIV-1 LEDGF/p75-dependent DNA integration | AID 743269 | inhibition, % at 3.7 µM | TR-FRET IN-LEDGF/p75 DNA integration, Eu/Cy5 | 370,000 compounds, 0.64% hits;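 active means inhibition above the screen-wide mean plus 3 SD, cut at about 13% in these data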;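 further: signal is the Cy5 over europium emission ratio at 671 and 618 nm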
MBD2 inh: inhibitors of human MBD2 binding to methylated oligonucleotide. Q9UBB5. AID 686964. 370,000 compounds, 0.31% hits. inhibition, % at 4.4 µM. TR-FRET; in the data active means inhibition above about 13%
Target sequence (Q9UBB5 whole entry, looked up): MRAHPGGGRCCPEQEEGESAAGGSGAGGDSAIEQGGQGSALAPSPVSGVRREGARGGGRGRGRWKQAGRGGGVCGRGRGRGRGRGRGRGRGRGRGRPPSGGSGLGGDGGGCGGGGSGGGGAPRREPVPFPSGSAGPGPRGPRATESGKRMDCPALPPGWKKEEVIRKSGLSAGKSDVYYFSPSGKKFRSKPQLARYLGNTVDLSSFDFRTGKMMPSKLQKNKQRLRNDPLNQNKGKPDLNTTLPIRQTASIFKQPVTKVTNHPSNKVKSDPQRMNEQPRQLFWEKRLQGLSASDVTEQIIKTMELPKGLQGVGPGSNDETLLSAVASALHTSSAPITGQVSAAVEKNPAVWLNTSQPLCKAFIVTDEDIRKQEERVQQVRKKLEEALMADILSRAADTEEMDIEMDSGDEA
IN multimer act: counter-screen for LEDGF/p75 integration inhibitors: HIV-1 integrase multimerization activators. shares compounds with LEDGF integ inh. TR-FRET HIV-1 integrase multimerization, biochemical. activation, % at 7.7 µM. 2,000 compounds, 17% hits. AID 1053131; in the data active means activation above about 8.9%
TR-FRET interf: TR-FRET optical interference, LEDGF/p75 integration counter-screen | TR-FRET optical interference counterscreen, HIV-1 IN multimerization | 2,000 tested, under 10 active | shares compounds with LEDGF integ inh | inhibition, % at 7.7 µM;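 active means inhibition above the mean over all tested compounds plus 3 SD, which no compound reached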
IN-LEDGF confirm: confirmation of HIV-1 LEDGF/p75-dependent integration inhibitors; shares compounds with LEDGF integ inh; TR-FRET LEDGF/p75-dependent HIV-1 integration, biochemical; inhibition, % at 3.7 µM; 2,000 compounds, 36% hits; in the data active means inhibition above about 14%
A number is an active result; i = inactive; nt = no result given.

SMILES	UHRF1 binding	Rin1-Abl PPI inh	TDP2 inh	LEDGF integ inh	MBD2 inh	IN multimer act	TR-FRET interf	IN-LEDGF confirm
O=S1(=O)c2ccc(N3CC[C@H](O)C3)cc2OCCCN1C1CC1	i	nt	i	i	i	nt	nt	nt
CCOC(=O)[C@]12CCCC=C1N(CCCOC)C(=O)[C@@H]2CC(=O)NCC1CCCCC1	i	nt	i	i	i	nt	nt	nt
O=c1cc(-c2cccc3ccccc23)[nH][nH]1	i	i	i	i	i	nt	nt	nt
O=C(Cc1cccs1)N/N=C/C=C/c1ccco1	i	i	i	17	i	i	i	31
CC(c1cc(F)ccc1O)c1c[nH]c2ccccc12 (configuration not stated)	i	nt	i	i	i	nt	nt	nt
CNc1ccc(Br)cc(C(=O)/C=C/c2ccc(OC)cc2)c1=O	i	i	i	30	i	i	i	27
CSC1(SC2=NCCN2)SC2(NCCN2)S1	i	i	i	23	i	i	i	i
CCOC(=O)c1c(C)c(C(=O)NC2CCCCCC2)c(C)n1C	i	i	i	66	i	i	i	i
CS(=O)(=O)N(CC(=O)N1CCN(c2cccc(Cl)c2)CC1)c1cccc(F)c1	i	i	i	23.6	i	i	i	i
CC(=O)N1CCC(N(C(=O)Nc2c(F)cccc2F)C(C)C)CC1	i	i	i	20.5	i	i	i	i
CC(=O)NC1=NC(=O)/C(=C/c2cc(C)n(-c3cccc(C(=O)O)c3)c2C)S1	45	i	i	31	i	14	i	i
CN1CCN(Cc2c(O)ccc3occ(C(=O)c4ccccc4)c23)CC1	i	i	i	i	i	nt	nt	nt
COC(CNC(=O)[C@H](Cc1c[nH]c2ccccc12)NC1(C(=O)NCc2ccccc2)CCCCC1)OC	i	nt	i	i	i	nt	nt	nt
COc1ccc(CC(=O)NCCC(C)C)cc1S(=O)(=O)N1CCOCC1	i	i	i	89	i	i	i	i
CCCn1c(CN(C)Cc2ccccc2)nc2c1c(=O)n(C)c(=O)n2C	i	i	i	i	i	nt	nt	nt
CSc1ncccc1C(=O)N1CCCC(C(=O)c2ccc3ccccc3c2)C1 (configuration not stated)	i	i	i	15	i	i	i	i
CC(C)c1ccccc1NC(=O)[C@@H]1CCCN1S(=O)(=O)c1cccc2cccnc12	i	nt	i	i	i	nt	nt	nt
CC(C)NC(=O)N(C)C[C@@H]1OCc2cn(nn2)CCCC(=O)N([C@@H](C)CO)C[C@H]1C	i	nt	i	i	i	nt	nt	nt
CN1CCN(S(=O)(=O)c2cccc(C(=O)N3CCN(c4ccccc4F)CC3)c2)CC1	i	i	i	26	i	i	i	i
Cn1cccc1/C=C1\CCC/C(=C\c2cccn2C)C1=O	i	i	i	19	i	i	i	i
O=C(Nc1ccc(F)cc1)OCc1cn(Cc2ccc(F)c(F)c2)nn1	i	nt	i	i	i	nt	nt	nt
CC1(C)CC(N=C2C([N+](=O)[O-])=CC=C3C2=NC2(CCCCC2)N3O)CC(C)(C)N1	i	i	i	26	i	i	i	i
Cc1nc(SCC(=O)Nc2c(C)n(C)n(-c3ccccc3)c2=O)[nH]c(=O)c1Cc1ccccc1	i	i	i	i	i	nt	nt	nt
COC(=O)C[C@H]1C[C@H]2c3cc(NC(=O)Cc4ccncc4)ccc3O[C@H]2[C@@H](CO)O1	i	i	i	14	i	i	i	i
CC1=C(SCc2ccccc2)C(=O)c2ccccc2C1=O	i	i	51	24	i	i	i	44
SMILES	UHRF1 binding	Rin1-Abl PPI inh	TDP2 inh	LEDGF integ inh	MBD2 inh	IN multimer act	TR-FRET interf	IN-LEDGF confirm
COc1ccc(NS(=O)(=O)c2cc(N)ccc2N2CCCC2)cc1	i	i	i	i	i	nt	nt	nt
O=C1/C(=C\c2ccco2)SC(=S)N1c1ccccc1	i	i	i	21	i	i	i	21
CCC(CC)C(=O)OCC(=O)NC12CC3CC(CC(C3)C1)C2	i	i	i	14.0	i	i	i	i
O=C(Nc1ccc2nsnc2c1)N1CCCCCC1	i	i	i	i	i	nt	nt	nt
N=C1/C(=C/c2ccc(OCc3ccccc3)cc2)C(=O)N=C2SC(CC(=O)N3CCOCC3)=NN12	i	i	i	i	i	nt	nt	nt
O=c1c2c([N+](=O)[O-])cc([N+](=O)[O-])cc2nc2ccccn12	i	i	i	25	i	i	i	19
CCN(CC)C(=O)CC[C@@H]1CC[C@]2(CCCN(C(=O)c3ccccc3)C2)O1	i	nt	i	i	i	nt	nt	nt
CCOc1ccccc1NC(=O)CN1CCC(NC(=O)c2ccccc2C)CC1	i	i	i	21	i	i	i	i
Cc1ccc(CN2C(=O)C(CC(C)C)Nc3ncnc(N4CCN(c5ccccn5)CC4)c32)cc1 (configuration not stated)	i	i	i	91	i	i	i	i
CCOc1ccc(N(CC(=O)NC2CCCC2)S(=O)(=O)c2c(C)[nH]c(=O)[nH]c2=O)cc1	i	i	i	51.4	i	i	i	i
COc1ccc(CNC(=O)c2sc(=O)n(Cc3cc(Cl)ccc3OC)c2C)cc1	i	i	i	i	i	nt	nt	nt
CSc1nc(NCCOCCO)c2sc3nc(-c4ccco4)c4c(c3c2n1)CCC4	29	i	i	26	i	i	i	15
CN(C(=O)COC(=O)c1cc([N+](=O)[O-])ccc1N1CCOCC1)C1CCCCC1	i	i	i	i	i	nt	nt	nt
Nn1c(SCC(=O)Nc2ccc(S(=O)(=O)Nc3nccs3)cc2)nnc1-c1ccco1	i	nt	i	i	i	nt	nt	nt
COc1cc(CCCN2CCNC[C@H]2Cc2cccc3ccccc23)cc(OC)c1OC	i	i	i	43.8	i	i	i	i
C=CCN1C(=O)C(CC(=O)Nc2ccc(C)cc2)SC1=Nc1c(C)n(C)n(-c2ccccc2)c1=O (configuration not stated)	i	i	i	i	i	nt	nt	nt
O=C(Nc1ccc2c(c1)CCC2)C1CCN(c2c3c(nc4ncnn24)CCC3)CC1	i	i	i	i	i	nt	nt	nt
O=Nc1c(O)ccc2cc(S(=O)(=O)O)ccc12	nt	i	nt	nt	nt	nt	nt	nt
C[C@@H]1C=C(C(=O)NCc2ccccc2)O[C@H](OCc2ccc(CO)cc2)C1	22.1	i	i	16.4	i	i	i	i
CS/C(N)=N/N=C/c1cc(Br)cc(Br)c1O	i	i	i	i	i	nt	nt	nt
COc1ccc(-n2ccnc(SCC(=O)NCc3ccccc3Cl)c2=O)cc1	i	i	i	i	i	nt	nt	nt
O=C(C=Cc1ccc2c(c1)OCO2)c1ccccc1	i	i	i	i	i	nt	nt	nt
COc1ccc(CCC[C@@H](CCC(=O)N(c2ccccc2)c2ccccc2)CCc2ccccc2)cc1	i	nt	i	i	i	nt	nt	nt
CCN=c1scc(-c2cccs2)n1/N=C/c1cc(OC)ccc1O	i	i	i	i	i	nt	nt	nt

Assay outcomes: PubChem BioAssay, The Scripps Research Institute Molecular Screening Center
